According to ChEMBL document CHEMBL5712079, “The H3K27me3-demethylase KDM6A is suppressed in breast cancer stem-like cells, and enables the resolution of bivalency during the mesenchymal-epithelial transition” (Oncotarget, 2017):
The source made the active and inactive calls.

Legend:
Format in all cases: cell-based
[1] = biological target: Lysine-specific demethylase 6A (Homo sapiens) (UniProt O15550); assay: Inhibition of KDM6A in human MCF-10A cell assessed as FZD8 gene expression at 50 nM by qRT-PCR analysis
Sequence of Lysine-specific demethylase 6A (Homo sapiens) (O15550 whole entry): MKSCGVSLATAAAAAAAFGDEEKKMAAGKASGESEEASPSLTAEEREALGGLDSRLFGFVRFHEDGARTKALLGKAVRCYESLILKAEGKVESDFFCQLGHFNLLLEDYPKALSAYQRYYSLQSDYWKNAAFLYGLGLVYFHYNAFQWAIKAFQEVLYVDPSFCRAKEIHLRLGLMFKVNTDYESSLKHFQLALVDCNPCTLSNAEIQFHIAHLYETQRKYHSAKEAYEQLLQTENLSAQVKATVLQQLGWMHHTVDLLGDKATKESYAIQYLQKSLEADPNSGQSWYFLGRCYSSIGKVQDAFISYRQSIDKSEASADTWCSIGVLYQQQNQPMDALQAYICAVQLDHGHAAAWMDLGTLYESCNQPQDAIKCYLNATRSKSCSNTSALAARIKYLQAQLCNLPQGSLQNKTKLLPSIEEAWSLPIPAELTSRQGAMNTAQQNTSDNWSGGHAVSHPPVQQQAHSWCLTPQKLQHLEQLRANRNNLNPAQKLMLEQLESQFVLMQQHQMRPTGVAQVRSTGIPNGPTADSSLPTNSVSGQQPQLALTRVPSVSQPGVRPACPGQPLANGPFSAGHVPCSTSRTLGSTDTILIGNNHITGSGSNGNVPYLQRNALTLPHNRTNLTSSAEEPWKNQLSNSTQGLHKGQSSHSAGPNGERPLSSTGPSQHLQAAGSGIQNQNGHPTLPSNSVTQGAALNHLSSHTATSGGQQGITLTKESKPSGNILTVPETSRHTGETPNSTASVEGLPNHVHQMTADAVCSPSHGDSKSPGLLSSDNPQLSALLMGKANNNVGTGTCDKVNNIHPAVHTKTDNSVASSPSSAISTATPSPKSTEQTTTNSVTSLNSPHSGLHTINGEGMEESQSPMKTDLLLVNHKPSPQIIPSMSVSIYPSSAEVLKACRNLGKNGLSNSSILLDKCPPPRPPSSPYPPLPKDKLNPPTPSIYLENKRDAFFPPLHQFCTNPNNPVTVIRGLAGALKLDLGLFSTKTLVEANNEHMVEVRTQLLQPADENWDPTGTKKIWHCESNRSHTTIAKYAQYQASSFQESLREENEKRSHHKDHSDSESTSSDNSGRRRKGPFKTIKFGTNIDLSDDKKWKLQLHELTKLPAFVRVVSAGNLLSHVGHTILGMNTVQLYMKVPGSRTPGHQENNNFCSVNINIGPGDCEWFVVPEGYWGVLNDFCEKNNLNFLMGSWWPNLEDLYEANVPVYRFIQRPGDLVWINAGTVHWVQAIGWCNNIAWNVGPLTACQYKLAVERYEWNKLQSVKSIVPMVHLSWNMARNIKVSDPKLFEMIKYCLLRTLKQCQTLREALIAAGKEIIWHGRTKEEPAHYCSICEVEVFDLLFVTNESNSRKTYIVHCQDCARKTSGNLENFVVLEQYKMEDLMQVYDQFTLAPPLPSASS
Summary of the method: (§1)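 MCF10A monolayers were exposed to TGFB at 2.5 ng/ml for 6 days to induce EMT, then cultured without TGFB for 10 days (MET) with compound at 50 nM or DMSO vehicle. Vehicle-only and TGFB-only arms served as references. RNA was analysed by qRT-PCR, normalised to GAPDH by 2^-ΔΔCt, and run in triplicate (mean ± SD). Significance was by unpaired t-tests with Holm-Sidak correction.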

[2] = biological target: Lysine-specific demethylase 6A (Homo sapiens) (UniProt O15550); assay: Inhibition of KDM6A in human MCF-10A cell assessed as ILKAP gene expression at 50 nM by qRT-PCR analysis; summary of the method: as §1
[3] = biological target: Lysine-specific demethylase 6A (Homo sapiens) (UniProt O15550); assay: Inhibition of KDM6A in human MCF-10A cell assessed as H2AFY2 gene expression at 50 nM by qRT-PCR analysis; summary of the method: as §1
[4] = biological target: Lysine-specific demethylase 6A (Homo sapiens) (UniProt O15550); assay: Inhibition of KDM6A in human MCF-10A cell assessed as CBX4 gene expression at 50 nM by qRT-PCR analysis; summary of the method: as §1
[5] = biological target: Lysine-specific demethylase 6A (Homo sapiens) (UniProt O15550); assay: Inhibition of KDM6A in human MCF-10A cell assessed as CDK4 gene expression at 50 nM by qRT-PCR analysis; summary of the method: as §1
[6] = biological target: Lysine-specific demethylase 6A (Homo sapiens) (UniProt O15550); assay: Inhibition of KDM6A in human MCF-10A cell assessed as MAP3K9 gene expression at 50 nM by qRT-PCR analysis; summary of the method: as §1
[7] = biological target: Lysine-specific demethylase 6A (Homo sapiens) (UniProt O15550); assay: Inhibition of KDM6A in human MCF-10A cell assessed as CCNA1 gene expression at 50 nM by qRT-PCR analysis; summary of the method: as §1
[8] = biological target: Lysine-specific demethylase 6A (Homo sapiens) (UniProt O15550); assay: Inhibition of KDM6A in human MCF-10A cell assessed as LRRC8D gene expression at 50 nM by qRT-PCR analysis; summary of the method: as §1
[9] = biological target: Lysine-specific demethylase 6A (Homo sapiens) (UniProt O15550); assay: Inhibition of KDM6A in human MCF-10A cell assessed as C60ORF14 gene expression at 50 nM by qRT-PCR analysis; summary of the method: as §1
[10] = biological target: Lysine-specific demethylase 6A (Homo sapiens) (UniProt O15550); assay: Inhibition of KDM6A in human MCF-10A cell assessed as PKP2 gene expression at 50 nM by qRT-PCR analysis; summary of the method: as §1
[11] = biological target: Lysine-specific demethylase 6A (Homo sapiens) (UniProt O15550); assay: Inhibition of KDM6A in human MCF-10A cell assessed as THOC6 gene expression at 50 nM by qRT-PCR analysis; summary of the method: as §1
[12] = biological target: Lysine-specific demethylase 6A (Homo sapiens) (UniProt O15550); assay: Inhibition of KDM6A in human MCF-10A cell assessed as MED30 gene expression at 50 nM by qRT-PCR analysis; summary of the method: as §1
[13] = biological target: Lysine-specific demethylase 6A (Homo sapiens) (UniProt O15550); assay: Inhibition of KDM6A in human MCF-10A cell assessed as FAM60A gene expression at 50 nM by qRT-PCR analysis; summary of the method: as §1
[14] = biological target: Lysine-specific demethylase 6A (Homo sapiens) (UniProt O15550); assay: Inhibition of KDM6A in human MCF-10A cell assessed as FAM117A gene expression at 50 nM by qRT-PCR analysis; summary of the method: as §1
[15] = biological target: Lysine-specific demethylase 6A (Homo sapiens) (UniProt O15550); assay: Inhibition of KDM6A in human MCF-10A cell assessed as ZNF232 gene expression at 50 nM by qRT-PCR analysis; summary of the method: as §1
[16] = biological target: Lysine-specific demethylase 6A (Homo sapiens) (UniProt O15550); assay: Inhibition of KDM6A in human MCF-10A cell assessed as vimentin expression at 50 nM by immunostaining analysis
Summary of the method: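 MCF10A cells received TGFB (2.5 ng/ml; vehicle was 4 mM HCl with 0.1% BSA) to induce EMT, then TGFB was withdrawn in the presence of compound (50 nM) or DMSO. Cells were fixed and immunostained for vimentin and imaged by inverted fluorescence microscopy.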

[17] = biological target: Lysine-specific demethylase 6A (Homo sapiens) (UniProt O15550); assay: Inhibition of KDM6A in human MCF-10A cell assessed as COBLL1 gene expression at 50 nM by qRT-PCR analysis; summary of the method: as §1
[18] = biological target: Lysine-specific demethylase 6A (Homo sapiens) (UniProt O15550); assay: Inhibition of KDM6A in human MCF-10A cell assessed as PUS3 gene expression at 50 nM by qRT-PCR analysis; summary of the method: as §1

Measured: inhibition

CCOC(=O)CCNc1cc(N2CCc3ccccc3CC2)nc(-c2ccccn2)n1
active: all assays above
